Measured values taken from ChEMBL document CHEMBL5034049, “Flavonol-Based Carbon Monoxide Delivery Molecule with Endoplasmic Reticulum, Mitochondria, And Lysosome Localization” (ACS Med Chem Lett, 2022).
Active and inactive are the calls of the source. No cut-off for these calls is given here.

Columns and labels:
HFL1 [1] = assay: Cytotoxicity against human HFL1 cells assessed as reduction in cell viability incubated for 24 hrs under dark condition by MTT assay; format: cell-based; details: HFL1, 24 h
RAW264.7 [2] = assay: Antiinflammatory activity against LPS-stimulated mouse RAW264.7 cells assessed as inhibition of TNF-alpha production incubated for 4 hrs followed by illumination with blue LED array for 1 hr and later incubated for 6 hrs under dark conditions followed by LPS stimulation for 1 hr by ELISA; format: functional, cell-based; details: time 12.0 hrs
Method in brief: (§1)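 TNF-α suppression in RAW 264.7 macrophages challenged with LPS. Dark and illuminated treatments run as independent experiments. Mean ± SEM from three independent experiments, compared with the LPS positive control and with the matching non-illuminated treatment.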

A549 [3] = assay: Cytotoxicity against human A549 cells assessed as reduction in cell viability incubated for 24 hrs under dark condition by MTT assay; format: cell-based; details: A549, 24 h
RAW264.7 [4] = assay: Cytotoxicity against mouse RAW264.7 cells assessed as reduction in cell viability incubated for 24 hrs under dark condition by MTT assay; format: cell-based; details: RAW264.7, 24 h
A549 [5] = assay: Cytotoxicity against human A549 cells assessed as inhibition of cell viability preincubated under visible light-induced CO release condition for 1 hr followed by incubation with drug for 23 hrs by MTT assay; format: functional, cell-based
RAW264.7 [6] = assay: Cytotoxicity against mouse RAW264.7 cells assessed as reduction in cell viability up to 100 uM incubated for 24 hrs under dark condition by MTT assay; format: cell-based; details: raw264.7, 24 h
HFL1 [7] = assay: Cytotoxicity against human HFL1 cells assessed as reduction in cell viability up to 100 uM incubated for 24 hrs under dark condition by MTT assay; format: cell-based; details: hfl1, 24 h
A549 [8] = assay: Cytotoxicity against human A549 cells assessed as reduction in cell viability up to 100 uM incubated for 24 hrs under dark condition by MTT assay; format: cell-based; details: a549, 24 h
[9] = Drug uptake in endoplasmic reticulum of human A549 cells at 25 uM measured after 1 hr by ER-Tracker Red based confocal microscopic analysis; format: ADME; details: a549, 1 h
Method in brief: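 A549 cells treated 1 h at 25 μM (vehicle 0.4% DMSO), then counterstained with Hoechst 33342 and ER-Tracker Red. Imaged by confocal microscopy. Overlap given as Pearson's colocalization coefficient, mean ± SEM over 27 cells examined individually across three separate experiments. Line intensity profiles of regions of interest taken over 20 μm.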

[10] = Drug uptake in mouse RAW264.7 cells at 5 uM after 4 hrs by Hoechst 33258 staining based fluorescence microscopic analysis; format: ADME, cell-based; details: raw264.7, 4 h
[11] = Drug uptake in human A549 cells assessed as clustering of emission at 1 uM after 1 hr by confocal microscopy; format: ADME, cell-based; details: a549, 1 h
Method in brief: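 A549 cells exposed 1 h at 1 μM with a media control. Hoechst nuclear counterstain. Confocal imaging at 63×, compound emission read in the green channel.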

[12] = Drug uptake in human HFL1 cells at 1 uM after 4 hrs by Hoechst 33258 staining based fluorescence microscopic analysis; format: ADME, cell-based; details: hfl1, 4 h
[13] = Drug uptake in lysosome of human A549 cells at 25 uM measured after 1 hr by LysoTracker Red based confocal microscopic analysis; format: ADME, subcellular; details: a549, 1 h
[14] = Drug uptake in human A549 cells at 1 uM after 4 hrs by Hoechst 33342 staining based fluorescence microscopic analysis; details: a549, 4 h
RAW264.7 [15] = assay: Antiinflammatory activity against LPS-stimulated mouse RAW264.7 cells assessed as inhibition of TNF-alpha production at 40 nM incubated for 10 hrs under dark conditions followed by LPS stimulation for 1 hr by ELISA; format: functional, cell-based; details: time 11.0 hrs; method in brief: as §1
[16] = Drug uptake in mitochondria of human A549 cells at 25 uM measured after 1 hr by MitoTracker Deep Red based confocal microscopic analysis; format: ADME; details: a549, 1 h

SMILES | Activity (RAW264.7 [2]) | IC50 (A549 [3]) [µM] | IC50 (RAW264.7 [4]) [µM] | IC50 (A549 [5]) [µM] | Activity (RAW264.7 [6]) | Activity (HFL1 [7]) | Activity (A549 [8]) | further results
O=c1c(O)c(-c2ccccc2)oc2cc3ccccc3cc12 | Active | 80.2 | 47.7 | 76.1 |  |  |  | IC50 (HFL1 [1]): 65.1 µM
O=C(NCC[P+](c1ccccc1)(c1ccccc1)c1ccccc1)c1ccc(-c2oc3cc4ccccc4cc3c(=O)c2O)cc1 |  | 14.1 |  | 4.6 |  |  |  | 
CCN(CC)c1ccc(C(=O)Oc2cc3ccccc3cc2C(=O)O)cc1 |  |  |  |  | Non-Toxic | Non-Toxic | Non-Toxic | 
CCN(CC)c1ccc(-c2oc3cc4ccccc4cc3c(=O)c2O)cc1 | Active | > 100 | 67.2 | 10.7 |  | Non-Toxic | Non-Toxic | Drug uptake [9]: Active; Drug uptake [10]: Active; Drug uptake [11]: Active; Drug uptake [12]: Active; Drug uptake [13]: Active; Drug uptake [14]: Active; Activity (RAW264.7 [15]): Active; Drug uptake [16]: Active
O=C(Oc1cc2ccccc2cc1C(=O)O)c1ccccc1 |  |  |  |  | Non-Toxic | Non-Toxic | Non-Toxic | 
